We go through eight substances from ChEMBL document CHEMBL1136783, “New cytotoxic and water-soluble bis(2-phenylazopyridine)ruthenium(II) complexes” (J Med Chem, 2003).

In assay [1] the test system is A2780. Description: Cytotoxicity against human ovarian carcinoma A2780cisR cell line. It is filed as functional, cell-based. In a few lines:
(§1)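 Cells kept in log-phase DMEM with 10% fetal calf serum, penicillin/streptomycin and Glutamax. Seeded at 2000 cells/well and allowed 48 h adhesion at 37 °C, 5% CO2. Exposed 72 h to compound diluted from a DMSO stock into complete medium, final 0.01 to 0.0001 mg/mL, in quadruplicate. Vehicle control contained 1% DMSO. Proliferation read by MTT (1 h, DMSO solubilization, OD 590 nm).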

In assay [2] the test system is A2780. Description: Cytotoxicity against human ovarian carcinoma A2780 cell line. Type of assay: functional, cell-based. In a few lines:
as §1

As usually defined, the IC50 is the concentration that inhibits the measured activity by half.

With CISPLATIN, the half-inhibitory concentration (IC50) in the assay with A2780 [1] came to 7.8 µM; in the assay with A2780 [2] it was 2.3 µM.

For the substance beta-[Ru(azpy)2(NO3)2] CHCl3, the IC50 is 12.1 µM in the assay with A2780 [1] and 9.7 µM in the assay with A2780 [2].

On to alpha-[Ru(azpy)2Cl2], for which the IC50 was found to be 0.98 µM in the assay with A2780 [1] and 0.85 µM in the assay on A2780 [2].

Turning to beta-[Ru(azpy)2Cl2] CHCl3, the values for the IC50 with A2780 [1] and with A2780 [2] were 7.3 µM and 1.6 µM, respectively.

Consider alpha-[Ru(azpy)2(cbdca-O,O')], for which the IC50 came to 4.9 µM in the assay on A2780 [1] and 7.2 µM in the assay on A2780 [2].

For the substance alpha-[Ru(azpy)2(NO3)2], the IC50 stood at 6.3 µM in the assay with A2780 [1] and 8.5 µM in the assay with A2780 [2].

For the substance CARBOPLATIN, the IC50 in the assay with A2780 [1] turned out to be 41.6 µM; with A2780 [2], 8.2 µM.

With alpha-[Ru(azpy)2(mal)], the 50% inhibitory concentration (IC50) in the assay with A2780 [1] was found to be 6.2 µM; in the assay with A2780 [2] it was 7.9 µM.
